Experimental data published in paper PMC3744103 (Molecular cancer therapeutics, 2013).
Several values for one entry are separate records, joined by “and”; a condition that tells them apart may be missing. Equal values may be shown once.

What was measured:
[1] = test system: SP1 binding to Cyclin D1 promoter in UMUC3 cells; experiment: ChIP assay; assay type: cell-based, human; conditions: UMUC3, ISO 5 μM, 12 hours
Procedure, shortened: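 Chromatin immunoprecipitation (EZ-ChIP kit) on UMUC3 cells left untreated or given 5 μM test compound for 12 h. Precipitated DNA amplified by PCR with primers covering the SP1-binding region −92 to +27 of the human Cyclin D1 promoter.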

[2] = test system: Cyclin D1 protein expression in UMUC3 cells; experiment: Western blotting of Cyclin D1 and cell cycle regulators; assay type: cell-based, human
[3] = test system: SP1-dependent transcriptional activity in UMUC3 cells; experiment: SP1 luciferase reporter assay; assay type: cell-based, human; conditions: UMUC3 stable reporter, ISO 5μM, P<0.01
Procedure, shortened: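 A reporter with three consensus SP1 sites was stably co-transfected with pRL-TK and pSuper into UMUC3 cells. Cells were seeded at 1×10^4 per well and, at 80–90% confluence, exposed to 5 μM test compound for various times. Lysis buffer was Tris-phosphate pH 7.8 with EDTA, Triton X-100 and glycerol. Dual-luciferase read-out gave relative SP1 activity (means±SE, three independent experiments).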

cardiac hypertrophy = conditions: by anti-oxidative activity; cited from earlier work
[4] = test system: endogenous Cyclin D1 and exogenous GFP-Cyclin D1 in UMUC3 transfectants; experiment: Western blotting in stable transfectants; assay type: cell-based, human; conditions: ISO 24 h
Procedure, shortened: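 UMUC3 cells stably transfected with GFP or GFP-Cyclin D1 constructs were treated with test compound for 24 h. Cells were lysed in 10 mM Tris-HCl (pH 7.4), 1% SDS, 1 mM Na3VO4, and protein was quantified by DC assay. Blots were probed with primary antibodies and an AP-conjugated secondary, with ECF detection.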

UMUC3 cells [5] = experiment: Anchorage-independent growth assay; assay type: cell-based, human; conditions: UMUC3 in soft agar, concentration-dependent, as low as 5 μM, P<0.01
Procedure, shortened: (§1)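 UMUC3 cells (DMEM, 10% FBS; stable GFP or GFP-Cyclin D1 transfectants made by co-transfection with pSuper vector) were seeded at 1×10^4 per well in 0.33% soft agar in 10% FBS BME, with or without test compound, over a 0.5% agar bottom layer. Vehicle was 0.1% DMSO. Cultures were kept at 37°C, 5% CO2 for 21 days. Colonies over 32 cells were counted by microscope as colonies per 10,000 seeded cells (mean±SD, 3 experiments).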

UMUC3(GFP) cells = experiment: Cell cycle analysis by flow cytometry in stable transfectant; assay type: cell-based, human; conditions: ISO 24 h, control 62.74%
UMUC3 cells [6] = experiment: Cell morphology observation; assay type: cell-based, human; conditions: UMUC3, 20 μM ISO, 24 hours
[7] = test system: bovine aortic smooth muscle cells (BASMCs); conditions: cited from earlier work
UMUC3 cells [8] = experiment: Cell cycle and apoptosis analysis by flow cytometry; assay type: cell-based, human; conditions: UMUC3, 5 μM ISO; for cells in G0/G1 (growth arrest): control 47.58%
[9] = test system: Cyclin D1 protein expression in Cl41 cells; experiment: Western blotting of Cyclin D1; assay type: cell-based, mouse; conditions: normal Cl41 cell line, 24h
[10] = test system: cyclin d1 mRNA in UMUC3 cells; experiment: Semiquantitative RT-PCR; assay type: cell-based, human; conditions: UMUC3, concentration- and time-dependent (24 h; 5 μM time course)
Procedure, shortened: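 UMUC3 cells treated with test compound at the indicated concentrations for 24 h, or at 5 μM for the indicated times. Total RNA isolated with TRIzol and reverse transcribed. Cyclin D1 mRNA measured by semiquantitative RT-PCR against GAPDH, with products run on 2% agarose and stained with ethidium bromide.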

[11] = test system: Cyclin D1 protein expression in RT112 cells; experiment: Western blotting of Cyclin D1; assay type: cell-based, human
[12] = ISO pharmacokinetics in mouse serum, LC/MS/MS; assay type: in vivo, mice; conditions: for Caverage ± SD, serum ISO concentration: mouse serum, 150 mg/kg gastric gavage, n=3
Procedure, shortened: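 Male […] mice (20–25 g, 30 total) received 150 mg/kg by gastric gavage; three were killed per time point from 0.033 to 4 h. Serum (centrifuged 4000 rpm, 30 min; stored −20 °C) extracted with methanol, filtered 0.45 μm and run on LC/MS/MS: negative ESI, MRM, m/z 257.0/241.1, naringenin 271.1/151.1. Parameters derived by non-compartmental analysis.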

[13] = test system: Cyclin D1 protein expression in RT4 cells; experiment: Western blotting of Cyclin D1; assay type: cell-based, human; conditions: low grade RT4 cell line, 24h
Cl41 cells = experiment: Cell viability, ATPase activity assay; assay type: cell-based, mouse; conditions: normal Cl41 cells, ISO 5–60 μM, 48 h
[14] = test system: UMUC3(GFP-Cyclin D1) cells; experiment: Cell cycle analysis by flow cytometry in stable transfectant; assay type: cell-based, human; conditions: ISO 24 h, control 51.01%
[15] = test system: SP1 protein expression in UMUC3 cells; experiment: Western blotting of cytoplasmic and nuclear extracts for transcription factors; assay type: cell-based, human; conditions: UMUC3, 5 μM ISO, 12 h
Procedure, shortened: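 UMUC3 cells in 10-cm dishes were treated with 0.1% DMSO or 5 μM test compound for 12 h. Cytoplasmic and nuclear fractions were prepared with a nuclear/cytosol fractionation kit and stored at −80°C. Immunoblots used an AP-conjugated secondary with ECF detection and GAPDH as loading control. Nuclear SP1 was quantified by scanning relative to C-Jun (n=3).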

UMUC3 cells [16] = experiment: Cell viability, ATPase activity assay; assay type: cell-based, human
Procedure, shortened: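 Cells exposed for 48 h to varying concentrations of test compound, with 0.1% DMSO as vehicle control. Viability read by an ATPase-based assay in three independent experiments. UMUC3 kept in DMEM with 10% FBS at 37 °C and 5% CO2. IC50 given with n=3.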

[17] = test system: UMUC3 (GFP) and UMUC3 (GFP-Cyclin D1) cells; experiment: Anchorage-independent growth in soft agar, stable transfectants; assay type: cell-based, human; conditions: UMUC3 (GFP) vs UMUC3 (GFP-Cyclin D1) in soft agar
Procedure, shortened: as §1

[18] = test system: human bladder cancer cells; conditions: cited from earlier work
[19] = test system: Cyclin D1 promoter transcriptional activity in UMUC3 cells; experiment: Cyclin D1 promoter-driven luciferase reporter assay; assay type: cell-based, human; conditions: ISO 5μM
Procedure, shortened: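 UMUC3 cells stably carrying a Cyclin D1 promoter-luciferase reporter were seeded at 1×10^4 per well and treated with 5 μM test compound at 80–90% confluence for the indicated times. Luciferase activity read on a microplate luminometer.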

RT4 cells = experiment: Cell viability, ATPase activity assay; assay type: cell-based, human; conditions: read-out: IC50, cell viability; RT4, ISO 5–60 μM, 48 h, n=3
[20] = mice, 150 mg/kg oral, non-compartmental model

COc1cc(/C=C/c2cc(O)cc(O)c2)ccc1O [ISO, Isorhapontigenin]
SP1 binding to Cyclin D1 promoter region −92~+27 [1]: this binding was impaired | earliest time of significant reduction of Cyclin D1 expression ([2]; UMUC3, 5 μM ISO): 6 h | Cyclin B1 expression ([2]; UMUC3, 5 μM ISO, 24 h): slightly reduced | expression of Cyclin A, Cyclin E, Cyclin B1, CDK4, CDK6, P53, P27, P21 ([2]; UMUC3, different concentrations of ISO, 24 hours): did not show observable inhibition | Cyclin D1 protein expression ([2]; UMUC3, different concentrations of ISO, 24 hours, vs DMSO): concentration-dependent reduction of Cyclin D1 protein expression | SP1-dependent transcriptional activity [3]: dramatically inhibition of SP1-dependent transcriptional activity | cardiac hypertrophy (cardiac hypertrophy): inhibits cardiac hypertrophy | endogenous Cyclin D1 vs exogenous GFP-Cyclin D1 protein expression [4]: only downregulated endogenous Cyclin D1 protein expression | anchorage-independent growth (UMUC3 cells [5]): markedly inhibited anchorage-independent growth | cells in G0/G1 (growth arrest) (UMUC3(GFP) cells): 74.60% | morphologic changes (UMUC3 cells [6]): shrinkage, rounding, detachment and membrane blebbing | oxLDL-induced proliferation and mitogenesis [7]: inhibitory effect | apoptotic cells (UMUC3 cells [8]): did not induce any increases of apoptotic cells | cells in G0/G1 (growth arrest) (UMUC3 cells [8]; 12h): 57.98% | cells in G0/G1 (growth arrest) (UMUC3 cells [8]; 24h): 62.62% | Cyclin D1 expression [9]: marginal induction of Cyclin D1 | cyclin d1 mRNA [10]: marked reduction of cyclin d1 mRNA | earliest time of significant reduction of Cyclin D1 expression ([11]; RT112, 5 μM ISO): 6 h | Cyclin D1 expression ([11]; high grade RT112 cell line, 24h): markedly inhibition of Cyclin D1 expression | AUC(0-t) [12, 20]: 6.09 ± 2.81 µg·h/mL | AUC(0-∞) [12, 20]: 6.10 ± 2.80 µg·h/mL | CLz/F, apparent clearance [12, 20]: 27.7 ± 10.3 L/h/kg | MRT(0-t), mean residence time [12, 20]: 42 ± 12 min | t1/2z, terminal half-life ([12]; mice, 150 mg/kg oral, non-compartmental model, 150 mg/kg): 1.7 h and 1.72 ± 0.27 h | Caverage ± SD, serum ISO concentration ([12]; 0.033 h): 6.80 ± 2.10 µg/mL | Caverage ± SD, serum ISO concentration ([12]; 0.083 h): 10.74 ± 3.52 µg/mL | Caverage ± SD, serum ISO concentration ([12]; 0.170 h): 12.35 ± 4.79 µg/mL | Caverage ± SD, serum ISO concentration ([12]; 0.250 h): 9.23 ± 4.84 µg/mL | Caverage ± SD, serum ISO concentration ([12]; 0.500 h): 6.22 ± 3.60 µg/mL | Caverage ± SD, serum ISO concentration ([12]; 0.750 h): 0.83 ± 0.80 µg/mL | Caverage ± SD, serum ISO concentration ([12]; 1.000 h): 0.29 ± 0.24 µg/mL | Caverage ± SD, serum ISO concentration ([12]; 1.500 h): 0.28 ± 0.14 µg/mL | Caverage ± SD, serum ISO concentration ([12]; 2.000 h): 0.17 ± 0.12 µg/mL | Caverage ± SD, serum ISO concentration ([12]; 4.000 h): 0.03 ± 0.01 µg/mL | Cyclin D1 expression [13]: slight inhibition | cell viability (Cl41 cells): no obvious reduction of cell viability | cells in G0/G1 (growth arrest) [14]: 54.61% | SP1 protein expression [15]: only downregulated SP1 protein expression | expression, activation or nuclear translocation of C-FOS, P-C-JUN(ser 73), P-C-JUN(ser63), C-JUN, HSF-1, P-ATFII, P-NF-κB p65, NF-κB p65 [15]: did not show any observable inhibition | cell proliferation (UMUC3 cells [16]; UMUC3, 5 μM ISO): inhibition of cell proliferation | IC50 (UMUC3 cells [16]; read-out: IC50, cell viability, UMUC3, ISO 5–60 μM, 48 h, n=3): 22.4 ± 3.3 µM | inhibition of anchorage-independent growth [17]: reversed by ectopic expression of GFP-Cyclin D1 | apoptosis ([18]; UMUC3 and other invasive BC cells, 20μM): induced apoptosis | cytotoxic effect ([18]; human bladder cancer cell lines, concentration lower than 20 μM): do not show cytotoxic effect | anchorage-independent growth ([18]; human bladder cancer cells, 20~60 μM): significant inhibitory effect on anchorage-independent growth | Cyclin D1 transcription, SP1 mutant reporter ([19]; UMUC3/SP1mut-Cyclin D1-Luc transfectant): did not shown a significant inhibition of Cyclin D1 transcription | Cyclin D1 transcription, WT reporter ([19]; UMUC3/WT Cyclin D1-Luc transfectant): inhibited Cyclin D1 transcription | Cyclin D1 promoter transcriptional activity ([19]; UMUC3 stable reporter, time-dependent, P<0.01): marked inhibition of Cyclin D1 promoter transcriptional activity | IC50 (RT4 cells): 38.6 ± 2.9 µM
